ChEMBL document CHEMBL4373696, “Probing the Existence of a Metastable Binding Site at the β2-Adrenergic Receptor with Homobivalent Bitopic Ligands” (J Med Chem, 2019)

What was measured:
[1] = biological target: T1, Beta-2 adrenergic receptor (Homo sapiens, UniProt P07550); test: Antagonist activity at beta2 adrenergic receptor (unknown origin) expressed in HEK293 cell assessed as inhibition of isoproterenol-induced cAMP production preincubated for 15 mins followed by isoproterenol addition and measured after 15 mins; type: functional, cell-based
[2] = biological target: T1, Beta-2 adrenergic receptor; test: Antagonist activity at beta2 adrenergic receptor (unknown origin) stably expressed in HEK293 cell membranes assessed as inhibition of isoproterenol-induced cAMP production preincubated for 15 mins followed by isoproterenol addition and measured after 30 mins by TR-FRET assay; type: functional, cell-based
Homo sapiens [3] = organism: Homo sapiens; test: Selectivity ratio of Ki for displacement of [3H]DHA from beta1 adrenergic receptor (unknown origin) stably expressed in HEK293 cell membranes to displacement of [3H]DHA from beta2 adrenergic receptor (unknown origin) stably expressed in HEK293 cell membranes
[4] = biological target: T1, Beta-2 adrenergic receptor; test: Displacement of [3H]DHA from beta2 adrenergic receptor (unknown origin) stably expressed in HEK293 cell membranes measured after 90 mins by scintillation counting analysis
[5] = biological target: T2, Beta-1 adrenergic receptor (Homo sapiens, UniProt P08588); test: Antagonist activity at beta1 adrenergic receptor (unknown origin) stably expressed in HEK293 cell membranes assessed as inhibition of isoproterenol-induced cAMP production preincubated for 15 mins followed by isoproterenol addition and measured after 30 mins by TR-FRET assay; type: cell-based
Method in brief: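 Membranes from HEK293 cells stably overexpressing β1AR; ligand's blockade of isoproterenol-stimulated cAMP production measured; pIC50 as mean ± SEM from 3-8 independent experiments run in duplicate.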

Homo sapiens [6] = organism: Homo sapiens; test: Selectivity ratio of IC50 for antagonist activity at beta1 adrenergic receptor (unknown origin) stably expressed in HEK293 cell membranes to IC50 for antagonist activity at beta2 adrenergic receptor (unknown origin) stably expressed in HEK293 cell membranes; type: cell-based
[7] = biological target: T2, Beta-1 adrenergic receptor; test: Displacement of [3H]DHA from beta1 adrenergic receptor (unknown origin) stably expressed in HEK293 cell membranes measured after 90 mins by scintillation counting analysis

T1 sequence (P07550 whole entry): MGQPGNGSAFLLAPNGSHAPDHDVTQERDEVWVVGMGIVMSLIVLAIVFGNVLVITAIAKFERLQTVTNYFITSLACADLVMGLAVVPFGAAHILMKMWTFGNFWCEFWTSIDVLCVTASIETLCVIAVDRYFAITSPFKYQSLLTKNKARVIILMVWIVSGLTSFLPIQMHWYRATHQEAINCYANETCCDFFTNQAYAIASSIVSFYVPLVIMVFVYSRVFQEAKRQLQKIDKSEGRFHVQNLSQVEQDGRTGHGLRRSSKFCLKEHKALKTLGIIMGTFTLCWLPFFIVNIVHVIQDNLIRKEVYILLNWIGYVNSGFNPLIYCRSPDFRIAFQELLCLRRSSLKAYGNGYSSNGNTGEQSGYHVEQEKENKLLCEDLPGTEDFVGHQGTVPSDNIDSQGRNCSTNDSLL
T2 sequence (P08588 whole entry): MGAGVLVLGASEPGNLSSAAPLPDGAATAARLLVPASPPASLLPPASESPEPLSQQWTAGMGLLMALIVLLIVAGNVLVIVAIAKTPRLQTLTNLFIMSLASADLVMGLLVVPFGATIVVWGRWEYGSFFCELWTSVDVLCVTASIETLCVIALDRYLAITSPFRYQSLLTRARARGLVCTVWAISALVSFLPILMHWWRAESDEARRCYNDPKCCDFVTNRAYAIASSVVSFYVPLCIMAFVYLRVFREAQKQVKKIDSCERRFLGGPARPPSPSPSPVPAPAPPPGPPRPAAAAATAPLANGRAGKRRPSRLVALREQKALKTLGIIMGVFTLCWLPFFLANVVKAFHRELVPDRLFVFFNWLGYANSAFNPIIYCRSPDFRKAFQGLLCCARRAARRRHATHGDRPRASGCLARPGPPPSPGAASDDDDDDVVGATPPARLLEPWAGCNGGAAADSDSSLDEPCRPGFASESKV

Row | IC50 [1] [nM] | IC50 [2] [nM] | Ki ([4]; read-out: pKi (converted)) [nM] | IC50 [5] [nM] | Ki [7] [nM] | Ki [4] [nM] | Structure (SMILES) | Ratio Ki (Homo sapiens [3]) | Ratio IC50 (Homo sapiens [6])
1 | 25.7 | 6.92 | 1.15 | 13.8 | 1.26 | – | CC(C)NC[C@H](O)COc1ccccc1CCCCCCCCCCCCc1ccccc1OC[C@@H](O)CNC(C)C | 1.1 | 2
2 | 1.2 | 2.88 | 0.437 | 4.68 | 1.1 | – | CC(C)NC[C@H](O)COc1ccccc1CCCn1cc(CNCc2cn(CCCc3ccccc3OC[C@@H](O)CNC(C)C)nn2)nn1 | 2.51 | 1.6
3 | 1.78 | 1.58 | 0.38 | 14.5 | 3.98 | – | CC(C)NC[C@H](O)COc1ccccc1CCCCNC(=O)NCCCCc1ccccc1OC[C@@H](O)CNC(C)C | 10.5 | 9.2
4 | – | 46.8 | – | 234 | – | – | CC(C)NC[C@H](O)COc1ccccc1OCCOCCOc1ccccc1OC[C@@H](O)CNC(C)C | – | 5
5 | – | 5.89 | – | – | – | – | CC(C)NC[C@H](O)COc1ccccc1CCCC(=O)NCCNC(=O)CCCc1ccccc1 | – | –
6 | – | 8.32 | – | 1780 | – | – | CC(C)NC[C@H](O)COc1ccccc1CCC(=O)NCCCNC(=O)CCc1ccccc1OC[C@@H](O)CNC(C)C | – | 214
7 | – | 74.1 | – | 97.7 | – | – | CC(C)NC[C@H](O)COc1ccccc1OCCOCCOCCOc1ccccc1OC[C@@H](O)CNC(C)C | – | 1.3
8 | 3.31 | 75.9 | 11.7 | 2040 | 269 | – | CC(C)NC[C@H](O)COc1ccccc1CCC(=O)NCCNC(=O)CCc1ccccc1OC[C@@H](O)CNC(C)C | 22.9 | 26.5
9 | 2.04 | 4.68 | 0.891 | 19.5 | 2.88 | – | CC(C)NC[C@H](O)COc1ccccc1CCn1cc(CNCc2cn(CCc3ccccc3OC[C@@H](O)CNC(C)C)nn2)nn1 | 3.24 | 4.2
10 | 1.58 | 7.59 | 1.17 | 372 | 44.7 | 1.91 | CC(C)NC[C@H](O)COc1ccccc1CCCNC(=O)NCCCc1ccccc1OC[C@@H](O)CNC(C)C | 38 | 49.2
11 | – | 11.2 | – | 182 | – | – | CC(C)NC[C@H](O)COc1ccccc1CCCC(=O)NCCCCNC(=O)CCCc1ccccc1OC[C@@H](O)CNC(C)C | – | 16.2
12 | 2.19 | 16.2 | 3.47 | 126 | 19.5 | – | CC(C)NC[C@H](O)COc1ccccc1CCNC(=O)NCCc1ccccc1OC[C@@H](O)CNC(C)C | 5.62 | 7.7
13 | 6.31 | 64.6 | 15.5 | 490 | 83.2 | – | CC(C)NC[C@H](O)COc1ccccc1Cn1cc(CNCc2cn(Cc3ccccc3OC[C@@H](O)CNC(C)C)nn2)nn1 | 5.37 | 7.6
14 | – | 214 | – | 4470 | – | – | CC(C)NC[C@@H](O)COc1ccccc1CCCC(=O)NCCNC(=O)CCCc1ccccc1OC[C@H](O)CNC(C)C | – | 20.9
15 | 1.55 | 6.61 | 0.759 | 26.3 | 8.91 | 1.29 | CC(C)NC[C@H](O)COc1ccccc1CCCC(=O)NCCNC(=O)CCCc1ccccc1OC[C@@H](O)CNC(C)C | 11.8 | 4
16 | – | 13.8 | – | – | – | – | COc1ccccc1CCCNC(=O)NCCCc1ccccc1OC[C@@H](O)CNC(C)C | – | –
17 | 214 | 2630 | 468 | 11000 | 2570 | – | CC(C)NC[C@H](O)COc1ccccc1CC(=O)NCCNC(=O)Cc1ccccc1OC[C@@H](O)CNC(C)C | 5.5 | 4.1
18 | – | 85.1 | – | – | – | – | CCCNC(=O)NCCCc1ccccc1OC[C@@H](O)CNC(C)C | – | –
19 | – | 64.6 | – | – | – | – | CCCC(=O)NCCNC(=O)CCCc1ccccc1OC[C@@H](O)CNC(C)C | – | –
20 | – | 1.74 | – | 5.62 | – | – | CC(C)NC[C@H](O)COc1ccccc1CCCCCNC(=O)NCCCCCc1ccccc1OC[C@@H](O)CNC(C)C | – | 3.2
21 | 5.25 | 2.34 | 0.794 | 20 | 4.17 | – | CC(C)NC[C@H](O)COc1ccccc1CCCCCCCCc1ccccc1OC[C@@H](O)CNC(C)C | 5.25 | 8.6
22 | – | 6.46 | – | 28.2 | – | – | CC(C)NC[C@H](O)COc1ccccc1CCCC(=O)NCCCNC(=O)CCCc1ccccc1OC[C@@H](O)CNC(C)C | – | 4.3
23 | – | 14.1 | – | – | – | – | CC(C)NC[C@H](O)COc1ccccc1CCCNC(=O)NCCCc1ccccc1 | – | –
24 | – | 3.89 | – | – | – | – | COc1ccccc1CCCC(=O)NCCNC(=O)CCCc1ccccc1OC[C@@H](O)CNC(C)C | – | –
25 | 3.24 | 3.8 | 0.955 | 27.5 | 6.46 | – | CC(C)NC[C@H](O)COc1ccccc1CCCCCCc1ccccc1OC[C@@H](O)CNC(C)C | 6.76 | 7.2
26 | 13.8 | 3.8 | 1.51 | 11.2 | 1.82 | – | CC(C)NC[C@H](O)COc1ccccc1CCCCCCCCCCc1ccccc1OC[C@@H](O)CNC(C)C | 1.2 | 2.9
27 | 12 | 170 | 38.9 | 3630 | 479 | – | CC(C)NC[C@H](O)COc1ccccc1-n1cc(CNCc2cn(-c3ccccc3OC[C@@H](O)CNC(C)C)nn2)nn1 | 12.3 | 21.4
